# Test results published in ChEMBL document CHEMBL1671669, “Novel antimalarial aminoquinolines: heme binding and effects on normal or Plasmodium falciparum-parasitized human erythrocytes” (Antimicrob Agents Chemother, 2009).
# Active and inactive are the calls of the source. No cut-off for these calls is given here.
# How the values were obtained:
# [1] = Toxicity in human RBC assessed as hemolysis at 50 uM; format: cell-based; conditions: erythrocyte
# Procedure, shortened: (§1)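 Human RBC at 5% Htc in PBS-glucose held 2 h at 37°C with a range of compound concentrations, alone or with 10 μM FP. Cells spun down; hemolysis read as A412 of released Hb in supernatant. Five experiments in triplicate.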
# [2] = Toxicity in human RBC assessed as potentiation of ferriprotoporphyrin 9-induced hemolysis at 50 uM after 2hrs in presence of 10 uM; format: cell-based; conditions: erythrocyte; procedure, shortened: as §1
# [3] = Toxicity in human RBC assessed as hemolysis at 50 uM at 40 degC in presence of 10 uM ferriprotoporphyrin 9; format: cell-based, Erythrocyte; conditions: human red blood cells (RBC), read-out: Activity
# Procedure, shortened: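 Hemolysis assay as for the 37°C format (5% Htc RBC, PBS-glucose, 2 h, 10 μM FP, supernatant A412 read-out), but run at 40°C.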
# [4] = Toxicity in human RBC assessed as hemolysis pretreated at 50 uM for 30 mins followed by washing and incubated with 40 uM ferriprotoporphyrin 9 for 2hrs; format: cell-based; conditions: erythrocyte
# Procedure, shortened: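 RBC exposed 30 min to 50 μM compound, washed, then held 2 h with 40 μM FP; hemolysis read from supernatant Hb at A412.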
# Plasmodium falciparum [5] = assay: Antiplasmodial activity against chloroquine-susceptible Plasmodium falciparum D10; format: functional, organism-based
# Plasmodium falciparum [6] = assay: Antiplasmodial activity against chloroquine-resistant Plasmodium falciparum W2; format: functional, organism-based
# [7] = Drug uptake in human RBC at 50 uM in absence of 10 um ferriprotoporphyrin 9; format: ADME, cell-based; conditions: erythrocyte
# Procedure, shortened: (§2)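 Washed human RBC given 50 μM compound for 30 min at 37°C, with or without 10 μM FP. Total uptake and membrane-bound fraction measured fluorimetrically after washing and CHCl3-1 N HCl extraction. One representative experiment in triplicate.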
# Erythrocyte = assay: Induction of denaturation of hemoglobin in human RBC in acidic condition assessed as denatured hemoglobin level per millimitre of packed RBC; format: functional
# Procedure, shortened: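 Fitch-Russell method: intact RBC from 50 μl packed cells brought to 10 ml in 150 mM sodium acetate pH 5.0, held 90 min at 39°C with or without compound at 100 μM. Pellets spun at 3,500 × g, washed thrice in acetate, dissolved in 10 mM Tris-HCl, 2.5% SDS, 0.2 N NaOH; denatured Hb taken as FP from A412 minus A700.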
# Homo sapiens [8] = organism: Homo sapiens; assay: Binding affinity to normal human RBC membrane in presence of 15% hematocrit by fluorimetric method
# Procedure, shortened: (§3)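 Human A+ RBC (citrate-phosphate-dextrose, ≤10 days), washed in cold PBS, held at 15% Htc in PBS-5 mM glucose. Incubation with compound (10 to 50 μM, 50 μM for parasitized comparisons) 30 min at 37°C. Normal RBC or D10/W2-parasitized RBC at 4,0% parasitemia. Cells pelleted, washed free of unbound drug, extracted into CHCl3-1 N HCl, quinoline read by fluorescence.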
# [9] = Octanol-water partition coefficient, log P of the compound; format: physicochemical
# [10] = Distribution coefficient, log D of the compound at pH 7.4; format: physicochemical; conditions: octanol/water
# [11] = Vacuolar accumulation ratio of the compound at pH 5.2; format: ADME
# Procedure, shortened: (§4)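 VAR taken as antilog of calculated log D7.4 minus calculated log D5.2. log D from log P and pKa values measured potentiometrically at 25°C in 0.15 M KCl (n-octanol/0.15 M KCl partitioning). LAR calculated by an earlier published procedure.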
# [12] = Lipid accumulation ratio of the compound; format: physicochemical; procedure, shortened: as §4
# Homo sapiens [13] = organism: Homo sapiens; assay: Ratio of binding affinity to human RBC membrane parasitized with Plasmodium falciparum D10 to binding affinity to normal human RBC; procedure, shortened: as §3
# Homo sapiens [14] = organism: Homo sapiens; assay: Ratio of binding affinity to human RBC membrane parasitized with Plasmodium falciparum W2 to binding affinity to normal human RBC; procedure, shortened: as §3
# Plasmodium falciparum [15] = assay: Resistance index, ratio of IC50 for chloroquine-resistant Plasmodium falciparum W2 to IC50 for chloroquine-susceptible Plasmodium falciparum D10; format: functional
# [16] = Drug uptake in human RBC at 50 uM in presence of 10 um ferriprotoporphyrin 9; format: ADME, cell-based; conditions: erythrocyte; procedure, shortened: as §2
# Ferriprotoporphyrin IX = assay: Binding affinity to ferriprotoporphyrin 9sassessed as quenching of Soret band in presence of 40% DMSO-10 mM sodium phosphate buffer at pH 6.0
# Procedure, shortened: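 Heme (FP, fresh stock in 0.02 N NaOH diluted in PBS) at 15 μM final in 10 mM sodium phosphate pH 6.0 with 40% DMSO, compound added at 1 to 200 μM; absorption spectra read after 2 min, Soret band quenching followed. Job's plot run in parallel (FP plus compound totalling 10 μM, A400 difference vs molar ratio). Three experiments in triplicate.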
# [17] = Inhibition of beta-hematin formation by BHIA assay; format: functional
Structure (SMILES),Activity [1],Activity [2],hemolysis at 50 µM [3],Activity [4],IC90 (Plasmodium falciparum [5]),IC90 (Plasmodium falciparum [6]),Drug uptake [7],Activity (Erythrocyte),Activity (Homo sapiens [8]),logP [9],logD [10],Ratio [11],Ratio [12],IC50 (Plasmodium falciparum [5]),IC50 (Plasmodium falciparum [6]),Ratio (Homo sapiens [13]),Ratio (Homo sapiens [14]),Ratio IC50 (Plasmodium falciparum [15]),Drug uptake [16],Activity (Ferriprotoporphyrin IX),further results
CCN(CC)CCCC(C)Nc1ccnc2cc(Cl)ccc12 (stereo not drawn) [CHLOROQUINE],Non-toxic,Toxic,84%,Non-toxic,44.6 nM,441 nM,10%,40 nmol/h,Dose-dependent effect,–,–,–,–,–,–,–,–,–,–,–,–
Clc1ccc2c(NC[C@@H]3CCCN4CCCC[C@H]34)ccnc2c1,Non-toxic,Toxic,28%,Non-toxic,34.3 nM,54.9 nM,18%,Active,Dose-dependent effect,4.94,2.26,22600,182,26.4 nM,41.8 nM,1.5,2,1.59,50%,Active,IC50 [17]: 1.52 equiv; inhibition [17]: Dose-dependent effect
Clc1ccc2c(N[C@H]3CCCN4CCCC[C@H]34)ccnc2c1,Non-toxic,Toxic,50%,Non-toxic,35.1 nM,33.1 nM,18%,Active,Dose-dependent effect,4.57,2.69,14900,490,24.2 nM,21.3 nM,2,1.5,0.88,50%,Active,IC50 [17]: 1.12 equiv; inhibition [17]: Dose-dependent effect
